Data published in ChEMBL document CHEMBL5303300, “EUbOPEN Chemogenomics Library - Multiplex” (2023).
Where “and” joins values, the source holds several entries; their conditions need not be identical. Identical values can stand only once.

Experiments:
Format in all cases: toxicity, cell-based
[1] = system: Fibroblast; assay: Multiplex assay against human fibroblast; conditions: number of replicates 2
Summary of the method: (§1)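 Four dyes were applied at seeding to live cells: Hoechst33342, BioTracker Green Microtubule Cytoskeleton Dye, MitoTracker Red and Annexin V Alexa Fluor 680. Imaging after compound addition used a CQ1 microscope at 37°C and 5% CO2. CellPathfinder machine-learning gating then sorted cells into Hoechst high-intensity objects or normal cells, normal cells into healthy, pyknosed or fragmented nuclei, and pyknosed cells into mitotic or apoptotic, with tubulin, mitochondrial-mass and membrane-permeability phenotypes given as per cents of healthy-nucleus cells.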

[2] = system: HEK-293T; assay: Multiplex assay against HEK293T; conditions: human, number of replicates 2; summary of the method: as §1
[3] = system: U2OS; assay: Multiplex assay against U2OS; conditions: human, number of replicates 2; summary of the method: as §1
[4] = 12 h, 1 µM, compound concentration 1 uM
[5] = 12 h, 10 µM, compound concentration 10 uM
[6] = 24 h, 1 µM, compound concentration 1 uM
[7] = 24 h, 10 µM, compound concentration 10 uM
[8] = 48 h, 1 µM, compound concentration 1 uM
[9] = 48 h, 10 µM, compound concentration 10 uM

SMILES: Cc1c(C(=O)Nc2ccc(N3C[C@@H](C)O[C@@H](C)C3)nc2)cccc1-c1ccc(OC(F)(F)F)cc1 [SONIDEGIB]
- Population Apoptotic (%) [1, 4]: 46% and 32%
- Population Fragmented Nuclei (%) [1, 4]: 13% and 9%
- Population Healthy Nuclei (%) [1, 4]: 64% and 70%
- Population Hoechst High Intensity Objects (%) [1, 4]: 0%
- Population Membrane Permeable-Phenotype (%) [1, 4]: 5%
- Population Mitochondria Different-Phenotype (%) [1, 4]: 0% and 1%
- Population Mitotic Cells (%) [1, 4]: 53% and 67%
- Population Normal (%) [1, 4]: 100%
- Population Pyknosed Nuclei (%) [1, 4]: 22% and 20%
- Population Tubulin-Different-Phenotype (%) [1, 4]: 16% and 10%
- Total Cell Count [1, 4]: 193 and 230
- Population Apoptotic (%) [1, 5]: 55% and 38%
- Population Fragmented Nuclei (%) [1, 5]: 8% and 9%
- Population Healthy Nuclei (%) [1, 5]: 83% and 80%
- Population Hoechst High Intensity Objects (%) [1, 5]: 0%
- Population Membrane Permeable-Phenotype (%) [1, 5]: 1% and 0%
- Population Mitochondria Different-Phenotype (%) [1, 5]: 1% and 0%
- Population Mitotic Cells (%) [1, 5]: 44% and 61%
- Population Normal (%) [1, 5]: 100%
- Population Pyknosed Nuclei (%) [1, 5]: 7% and 10%
- Population Tubulin-Different-Phenotype (%) [1, 5]: 1% and 7%
- Total Cell Count [1, 5]: 117 and 128
- Population Apoptotic (%) [1, 6]: 53% and 52%
- Population Fragmented Nuclei (%) [1, 6]: 15% and 12%
- Population Healthy Nuclei (%) [1, 6]: 60% and 69%
- Population Hoechst High Intensity Objects (%) [1, 6]: 0%
- Population Membrane Permeable-Phenotype (%) [1, 6]: 3%
- Population Mitochondria Different-Phenotype (%) [1, 6]: 1% and 0%
- Population Mitotic Cells (%) [1, 6]: 46% and 47%
- Population Normal (%) [1, 6]: 100%
- Population Pyknosed Nuclei (%) [1, 6]: 24% and 17%
- Population Tubulin-Different-Phenotype (%) [1, 6]: 10% and 7%
- Total Cell Count [1, 6]: 179 and 224
- Population Apoptotic (%) [1, 7]: 53% and 57%
- Population Fragmented Nuclei (%) [1, 7]: 15% and 16%
- Population Healthy Nuclei (%) [1, 7]: 73% and 70%
- Population Hoechst High Intensity Objects (%) [1, 7]: 0%
- Population Membrane Permeable-Phenotype (%) [1, 7]: 4% and 5%
- Population Mitochondria Different-Phenotype (%) [1, 7]: 0% and 2%
- Population Mitotic Cells (%) [1, 7]: 46% and 42%
- Population Normal (%) [1, 7]: 100%
- Population Pyknosed Nuclei (%) [1, 7]: 10% and 13%
- Population Tubulin-Different-Phenotype (%) [1, 7]: 4% and 8%
- Total Cell Count [1, 7]: 123 and 141
- Population Apoptotic (%) [1, 8]: 63% and 45%
- Population Fragmented Nuclei (%) [1, 8]: 16% and 12%
- Population Healthy Nuclei (%) [1, 8]: 65% and 72%
- Population Hoechst High Intensity Objects (%) [1, 8]: 0%
- Population Membrane Permeable-Phenotype (%) [1, 8]: 1% and 5%
- Population Mitochondria Different-Phenotype (%) [1, 8]: 0%
- Population Mitotic Cells (%) [1, 8]: 36% and 54%
- Population Normal (%) [1, 8]: 100%
- Population Pyknosed Nuclei (%) [1, 8]: 18% and 15%
- Population Tubulin-Different-Phenotype (%) [1, 8]: 9% and 3%
- Total Cell Count [1, 8]: 162 and 218
- Population Apoptotic (%) [1, 9]: 57% and 66%
- Population Fragmented Nuclei (%) [1, 9]: 13% and 18%
- Population Healthy Nuclei (%) [1, 9]: 75% and 59%
- Population Hoechst High Intensity Objects (%) [1, 9]: 0%
- Population Membrane Permeable-Phenotype (%) [1, 9]: 4% and 6%
- Population Mitochondria Different-Phenotype (%) [1, 9]: 0% and 1%
- Population Mitotic Cells (%) [1, 9]: 42% and 33%
- Population Normal (%) [1, 9]: 100%
- Population Pyknosed Nuclei (%) [1, 9]: 10% and 21%
- Population Tubulin-Different-Phenotype (%) [1, 9]: 3% and 6%
- Total Cell Count [1, 9]: 128 and 138
- Population Apoptotic (%) [2, 4]: 36% and 33%
- Population Fragmented Nuclei (%) [2, 4]: 3%
- Population Healthy Nuclei (%) [2, 4]: 85% and 86%
- Population Hoechst High Intensity Objects (%) [2, 4]: 3% and 6%
- Population Membrane Permeable-Phenotype (%) [2, 4]: 3%
- Population Mitochondria Different-Phenotype (%) [2, 4]: 12%
- Population Mitotic Cells (%) [2, 4]: 63% and 66%
- Population Normal (%) [2, 4]: 96% and 93%
- Population Pyknosed Nuclei (%) [2, 4]: 11% and 9%
- Population Tubulin-Different-Phenotype (%) [2, 4]: 43% and 46%
- Total Cell Count [2, 4]: 668 and 769
- Population Apoptotic (%) [2, 5]: 55% and 57%
- Population Fragmented Nuclei (%) [2, 5]: 3% and 4%
- Population Healthy Nuclei (%) [2, 5]: 84% and 85%
- Population Hoechst High Intensity Objects (%) [2, 5]: 7% and 10%
- Population Membrane Permeable-Phenotype (%) [2, 5]: 3% and 1%
- Population Mitochondria Different-Phenotype (%) [2, 5]: 18% and 15%
- Population Mitotic Cells (%) [2, 5]: 44% and 42%
- Population Normal (%) [2, 5]: 92% and 89%
- Population Pyknosed Nuclei (%) [2, 5]: 11% and 10%
- Population Tubulin-Different-Phenotype (%) [2, 5]: 56% and 45%
- Total Cell Count [2, 5]: 652 and 496
- Population Apoptotic (%) [2, 6]: 39% and 27%
- Population Fragmented Nuclei (%) [2, 6]: 3% and 4%
- Population Healthy Nuclei (%) [2, 6]: 90% and 89%
- Population Hoechst High Intensity Objects (%) [2, 6]: 6% and 7%
- Population Membrane Permeable-Phenotype (%) [2, 6]: 3% and 2%
- Population Mitochondria Different-Phenotype (%) [2, 6]: 5% and 3%
- Population Mitotic Cells (%) [2, 6]: 60% and 72%
- Population Normal (%) [2, 6]: 93% and 92%
- Population Pyknosed Nuclei (%) [2, 6]: 6% and 5%
- Population Tubulin-Different-Phenotype (%) [2, 6]: 30% and 33%
- Total Cell Count [2, 6]: 984 and 1195
- Population Apoptotic (%) [2, 7]: 53% and 55%
- Population Fragmented Nuclei (%) [2, 7]: 6% and 7%
- Population Healthy Nuclei (%) [2, 7]: 83%
- Population Hoechst High Intensity Objects (%) [2, 7]: 6% and 8%
- Population Membrane Permeable-Phenotype (%) [2, 7]: 3%
- Population Mitochondria Different-Phenotype (%) [2, 7]: 5%
- Population Mitotic Cells (%) [2, 7]: 46% and 45%
- Population Normal (%) [2, 7]: 93% and 91%
- Population Pyknosed Nuclei (%) [2, 7]: 9%
- Population Tubulin-Different-Phenotype (%) [2, 7]: 30% and 28%
- Total Cell Count [2, 7]: 975 and 681
- Population Apoptotic (%) [2, 8]: 17% and 12%
- Population Fragmented Nuclei (%) [2, 8]: 12%
- Population Healthy Nuclei (%) [2, 8]: 84%
- Population Hoechst High Intensity Objects (%) [2, 8]: 7% and 10%
- Population Membrane Permeable-Phenotype (%) [2, 8]: 5% and 4%
- Population Mitochondria Different-Phenotype (%) [2, 8]: 0%
- Population Mitotic Cells (%) [2, 8]: 82% and 87%
- Population Normal (%) [2, 8]: 92% and 89%
- Population Pyknosed Nuclei (%) [2, 8]: 3%
- Population Tubulin-Different-Phenotype (%) [2, 8]: 12% and 15%
- Total Cell Count [2, 8]: 2699 and 2880
- Population Apoptotic (%) [2, 9]: 14% and 19%
- Population Fragmented Nuclei (%) [2, 9]: 13% and 10%
- Population Healthy Nuclei (%) [2, 9]: 83% and 86%
- Population Hoechst High Intensity Objects (%) [2, 9]: 8% and 7%
- Population Membrane Permeable-Phenotype (%) [2, 9]: 4% and 5%
- Population Mitochondria Different-Phenotype (%) [2, 9]: 0%
- Population Mitotic Cells (%) [2, 9]: 85% and 80%
- Population Normal (%) [2, 9]: 91% and 92%
- Population Pyknosed Nuclei (%) [2, 9]: 2% and 3%
- Population Tubulin-Different-Phenotype (%) [2, 9]: 12% and 8%
- Total Cell Count [2, 9]: 2536 and 1733
- Population Apoptotic (%) [3, 4]: 66% and 51%
- Population Healthy Nuclei (%) [3, 4]: 60% and 79%
- Population Hoechst High Intensity Objects (%) [3, 4]: 0%
- Population Membrane Permeable-Phenotype (%) [3, 4]: 4% and 1%
- Population Mitochondria Different-Phenotype (%) [3, 4]: 0%
- Population Mitotic Cells (%) [3, 4]: 33% and 48%
- Population Normal (%) [3, 4]: 100%
- Population Pyknosed Nuclei (%) [3, 4]: 7% and 13%
- Population Tubulin-Different-Phenotype (%) [3, 4]: 56% and 90%
- Population Healthy Nuclei (%) [3, 5]: 61% and 85%
- Population Hoechst High Intensity Objects (%) [3, 5]: 0%
- Population Membrane Permeable-Phenotype (%) [3, 5]: 0% and 1%
- Population Mitochondria Different-Phenotype (%) [3, 5]: 0%
- Population Mitotic Cells (%) [3, 5]: 100% and 54%
- Population Normal (%) [3, 5]: 100%
- Population Pyknosed Nuclei (%) [3, 5]: 11%
- Population Tubulin-Different-Phenotype (%) [3, 5]: 57% and 90%
- Population Apoptotic (%) [3, 6]: 50% and 66%
- Population Healthy Nuclei (%) [3, 6]: 68% and 85%
- Population Hoechst High Intensity Objects (%) [3, 6]: 0%
- Population Membrane Permeable-Phenotype (%) [3, 6]: 0% and 2%
- Population Mitochondria Different-Phenotype (%) [3, 6]: 0%
- Population Mitotic Cells (%) [3, 6]: 50% and 33%
- Population Normal (%) [3, 6]: 100% and 99%
- Population Pyknosed Nuclei (%) [3, 6]: 4% and 9%
- Population Tubulin-Different-Phenotype (%) [3, 6]: 64% and 88%
- Population Apoptotic (%) [3, 7]: 50% and 63%
- Population Healthy Nuclei (%) [3, 7]: 61% and 90%
- Population Hoechst High Intensity Objects (%) [3, 7]: 0%
- Population Membrane Permeable-Phenotype (%) [3, 7]: 4% and 1%
- Population Mitochondria Different-Phenotype (%) [3, 7]: 0%
- Population Mitotic Cells (%) [3, 7]: 50% and 36%
- Population Normal (%) [3, 7]: 100%
- Population Pyknosed Nuclei (%) [3, 7]: 10% and 7%
- Population Tubulin-Different-Phenotype (%) [3, 7]: 75% and 90%
- Population Apoptotic (%) [3, 8]: 33% and 54%
- Population Healthy Nuclei (%) [3, 8]: 60% and 89%
- Population Hoechst High Intensity Objects (%) [3, 8]: 0%
- Population Membrane Permeable-Phenotype (%) [3, 8]: 6% and 1%
- Population Mitochondria Different-Phenotype (%) [3, 8]: 0%
- Population Mitotic Cells (%) [3, 8]: 66% and 45%
- Population Normal (%) [3, 8]: 100%
- Population Pyknosed Nuclei (%) [3, 8]: 5% and 7%
- Population Tubulin-Different-Phenotype (%) [3, 8]: 70% and 89%
- Population Apoptotic (%) [3, 9]: 42% and 46%
- Population Healthy Nuclei (%) [3, 9]: 71% and 91%
- Population Hoechst High Intensity Objects (%) [3, 9]: 0%
- Population Membrane Permeable-Phenotype (%) [3, 9]: 0% and 1%
- Population Mitochondria Different-Phenotype (%) [3, 9]: 0%
- Population Mitotic Cells (%) [3, 9]: 57% and 53%
- Population Normal (%) [3, 9]: 100%
- Population Pyknosed Nuclei (%) [3, 9]: 8% and 6%
- Population Tubulin-Different-Phenotype (%) [3, 9]: 74% and 89%
